Consider 14 compounds from ChEMBL document CHEMBL5032501, “Total Synthesis and Antimalarial Activity of 2-(p-Hydroxybenzyl)-prodigiosins, Isoheptylprodigiosin, and Geometric Isomers of Tambjamine MYP1 Isolated from Marine Bacteria” (J Med Chem, 2021).

For series [1], the system named is Plasmodium falciparum. Description: Antiplasmodial activity against asexual blood stage of multidrug-resistant Plasmodium falciparum 7G8 infected in human erythrocytes assessed as reduction in parasite growth incubated for 72 hrs by SYBR green 1 staining based assay. Particulars: 7G8, Erythrocyte. In kind it is functional, organism-based. An outline of the steps:
(§1)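 P. falciparum grown in human erythrocytes at 2% hematocrit in RPMI 1640 with 0.5% Albumax II, hypoxanthine and gentamicin. Assay run at 0.2% parasitemia, 2% hematocrit, triplicate, 72 h at 37 °C under low oxygen. Starting range 2.5–2500 nM, adjusted as needed. SYBR Green I lysis buffer added for 1 h in the dark, fluorescence read at ex 497/em 520 nm. IC50 by nonlinear regression against drug-free controls.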

The subject of series [2] is Plasmodium falciparum. Description: Antiplasmodial activity against asexual stage of chloroquine-sensitive Plasmodium falciparum D6 infected in human erythrocytes assessed as reduction in parasite growth incubated for 72 hrs by SYBR green 1 staining based assay. To be noted: D6, Erythrocyte. Format: functional, organism-based. A digest of the protocol: as §1
Series [3] has as its system Plasmodium yoelii. Description: Antimalarial activity against blood stage Plasmodium yoelii infected in CF1 mouse assessed as reduction in parasitemia at 5 mg/kg, po administered once daily for 4 days and measured on day 5 by Giemsa staining based microscopic analysis relative to control. In kind it is functional. Particulars: time 4 day. Also on record: scale not given: the % may be the effect or the level left. An outline of the steps: (§2)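 Female CF1 mice, 7–8 weeks old, about 30 g, n = 4 per group. Infected iv with 2.5 × 104 P. yoelii (Kenya strain) parasitized erythrocytes from a donor mouse. Dosed orally in PEG-400, 5 or 25 mg/kg once daily for 4 days, starting the day after inoculation. Giemsa-stained tail-vein blood films read the day after the last dose, then weekly to day 28. Parasitemia taken relative to vehicle controls.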

A short description of series [4]: Toxicity in CF-1 mouse infected with blood stage Plasmodium yoelii assessed as reduction in body weight at 5 to 25 mg/kg, po administered once daily for 4 days and measured for 28 days. Format: organism-based. To be noted: in vivo, 96 h, dose 5-25 mg/kg, time 4 day. A digest of the protocol:
(§3)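 CF1 mice infected with P. yoelii and given oral doses of 5 or 25 mg/kg in PEG-400 once daily for 4 days. Checked daily for mortality, morbidity and signs of toxicity. Body weight, grooming, posture and locomotion monitored over the study, to day 28. Compared with the vehicle control group.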

The subject of series [5] is Plasmodium yoelii. Description: Antimalarial activity against blood stage Plasmodium yoelii infected in CF1 mouse assessed as reduction in parasitemia at 25 mg/kg, po administered once daily for 4 days and measured on day 5 by Giemsa staining based microscopic analysis relative to control. Format: functional. Also on record: scale not given: the % may be the effect or the level left. Particulars: time 4 day. An outline of the steps: as §2

The test system of series [6] is Plasmodium falciparum. Description: Antiplasmodial activity against asexual blood stage of multidrug-resistant Plasmodium falciparum Dd2 infected in human erythrocytes assessed as reduction in parasite growth incubated for 72 hrs by SYBR green 1 staining based assay. Format: functional, organism-based. To be noted: Dd2, Erythrocyte. A digest of the protocol:
as §1

A short description of series [7]: Therapeutic index, ratio of IC50 for cytotoxicity against human HepG2 cells to IC50 for antiplasmodial activity against asexual blood stage of chloroquine-sensitive Plasmodium falciparum D6 infected in human erythrocytes.
Series [8] deals with Plasmodium falciparum. Description: Antiplasmodial activity against asexual blood stage of multidrug-resistant Plasmodium falciparum TM90C2B infected in human erythrocytes assessed as reduction in parasite growth incubated for 72 hrs by SYBR green 1 staining based assay. In kind it is functional, organism-based. Particulars: Erythrocyte.
A short description of series [9]: Toxicity in CF-1 mouse infected with blood stage Plasmodium yoelii assessed as behavioral changes at 5 to 25 mg/kg, po administered once daily for 4 days and measured for 28 days. Format: organism-based. To be noted: in vivo, 96 h, dose 5-25 mg/kg, time 4 day. A digest of the protocol:
as §3

The subject of the next series is HepG2. Description: Cytotoxicity against human HepG2 cells assessed as reduction in cell viability measured for 48 hrs by MTT assay. To be noted: HepG2, 48 h. In kind it is cell-based.
Series [10] deals with Plasmodium yoelii. Description: Antimalarial activity against blood stage Plasmodium yoelii infected in CF1 mouse assessed as reduction in parasitemia administered orally once daily for 4 days and measured for 28 days by Giemsa staining based microscopic analysis. Format: functional. To be noted: po, 96 h, time 4 day. An outline of the steps:
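Female CF1 mice, 7–8 weeks old, about 30 g, n = 4 per group. Dosed orally in PEG-400, 5 or 25 mg/kg once daily for 4 days, starting the day after inoculation. Giemsa-stained tail-vein blood films read the day after the last dose, then weekly to day 28. Parasitemia taken relative to vehicle controls.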

The IC50 is the concentration that inhibits the measured activity by half. Usually ED50 stands for the dose at which the effect has come halfway, by size or by number of responders. Consider `CCCCCCCc1cc(/C=C2\N=C(c3ccc[nH]3)C=C2OC)[nH]c1C.Cl`, for which the IC50 in the series with Plasmodium falciparum [1] was 4.1 nM; in the series with Plasmodium falciparum [2], 4.2 nM; in the series on Plasmodium falciparum [6], 4.5 nM; with Plasmodium falciparum [8], 2.5 nM; in the series on HepG2, 1350 nM. Also, the Activity with Plasmodium yoelii [3] is recorded as 89%; in [4], “Non-Toxic”; in the series on Plasmodium yoelii [5] it was 100%; in [9], “Non-Toxic”. Besides, the selectivity ratio in [7] was determined as 320. For the same compound, the ED50 in the series with Plasmodium yoelii [10] stood at 2.6 mg/kg/day. The ED90 with Plasmodium yoelii [10] worked out at 9.2 mg/kg/day.

Turning to `CCCCCCCc1cc(/C=C2\N=C(c3ccc(Cc4ccc(O)cc4)[nH]3)C=C2OC)[nH]c1C.Cl`, the IC50 in the series on Plasmodium falciparum [1] amounted to 44 nM; in the series with Plasmodium falciparum [2], 48 nM; in the series with Plasmodium falciparum [6], 54 nM; with Plasmodium falciparum [8], 40 nM; in the series with HepG2, 9240 nM. Besides, the Activity in the series on Plasmodium yoelii [3] is listed as 25%; in [4] it was “Non-Toxic”; in the series on Plasmodium yoelii [5], 37%; in [9] it was “Non-Toxic”. Moreover, in series [7], the selectivity ratio stood at 192.

Consider `CCCCCc1cc(/C=C2\N=C(c3ccc[nH]3)C=C2OC)[nH]c1C.Cl`, for which the IC50 came out at 9.2 nM with Plasmodium falciparum [1]; 8 nM in the series on Plasmodium falciparum [2]; 7.3 nM in the series on Plasmodium falciparum [6]; 8.8 nM in the series with Plasmodium falciparum [8]; 1070 nM in the series on HepG2. Further, the Activity is reported as 63% with Plasmodium yoelii [3], “Non-Toxic” in [4], 100% with Plasmodium yoelii [5] and “Non-Toxic” in series [9]. Also, the selectivity ratio in [7] worked out at 134. In addition, the median effective dose (ED50) with Plasmodium yoelii [10] turned out to be 3.7 mg/kg/day. In addition, the ED90 in the series on Plasmodium yoelii [10] is 17 mg/kg/day.

`COC1=CC(c2ccc[nH]2)=N/C1=C\c1cc(CCCCC(C)C)c(C)[nH]1.Cl`: the 50% inhibitory concentration (IC50) with Plasmodium falciparum [1] came out at 2.1 nM; in the series on Plasmodium falciparum [2], 4.1 nM; in the series on Plasmodium falciparum [6], 2.1 nM; in the series with Plasmodium falciparum [8], 2.6 nM; in the series with HepG2, 1490 nM. Also, the Activity is reported as 65% in the series on Plasmodium yoelii [3], “Non-Toxic” in [4], 100% in the series on Plasmodium yoelii [5] and “Non-Toxic” in [9]. Moreover, in [7], the selectivity ratio is 363. The median effective dose (ED50) in the series on Plasmodium yoelii [10] came to 2.7 mg/kg/day. For the same compound, the ED90 in the series with Plasmodium yoelii [10] came out at 5.9 mg/kg/day.

As to `CCCCCCc1cc(/C=C2\N=C(c3ccc[nH]3)C=C2OC)[nH]c1C.Cl`, the IC50 with Plasmodium falciparum [1] was 3.6 nM; in the series on Plasmodium falciparum [2], 5.9 nM; with Plasmodium falciparum [6], 3.4 nM; in the series with Plasmodium falciparum [8] it was 4.6 nM; in the series on HepG2, 2420 nM. Further, the Activity was 70% in the series on Plasmodium yoelii [3], “Non-Toxic” in series [4], 100% in the series on Plasmodium yoelii [5] and “Non-Toxic” in [9]. For the same compound, the selectivity ratio in series [7] stood at 410. In the series on Plasmodium yoelii [10], the ED50 stood at 1.5 mg/kg/day. Also, the ED90 in the series with Plasmodium yoelii [10] was 4.8 mg/kg/day.

For the compound `C=CCCCCCCCCc1ccc(C2=N/C(=C\NCCC=C)C(OC)=C2)[nH]1.Cl`, the 50% inhibitory concentration (IC50) came out at 8.9 nM with Plasmodium falciparum [2], 6.5 nM in the series on Plasmodium falciparum [6], 2.6 nM with Plasmodium falciparum [8] and 1600 nM in the series with HepG2. For the same compound, the Activity is recorded as 0% with Plasmodium yoelii [3], “Non-Toxic” in [4], 42% with Plasmodium yoelii [5] and “Non-Toxic” in [9]. In addition, in series [7], the selectivity ratio turned out to be 180.

As for `CCCCc1cc(/C=C2\N=C(c3ccc(Cc4ccc(O)cc4)[nH]3)C=C2OC)[nH]c1C.Cl`, the IC50 in the series with Plasmodium falciparum [1] is 16 nM; in the series on Plasmodium falciparum [2], 12 nM; in the series on Plasmodium falciparum [6], 12 nM; with Plasmodium falciparum [8] it was 17 nM; with HepG2, 8880 nM. The Activity is 0% in the series with Plasmodium yoelii [3], “Non-Toxic” in [4], 6% with Plasmodium yoelii [5] and “Non-Toxic” in [9]. Moreover, in series [7], the selectivity ratio turned out to be 740.

For the compound `CCCCCCc1cc(/C=C2\N=C(c3ccc(Cc4ccc(O)cc4)[nH]3)C=C2OC)[nH]c1C.Cl`, the IC50 in the series with Plasmodium falciparum [1] amounted to 13 nM; in the series with Plasmodium falciparum [2] it was 9 nM; in the series on Plasmodium falciparum [6], 11 nM; in the series with Plasmodium falciparum [8], 12 nM; in the series with HepG2 it was 9930 nM. The Activity in the series on Plasmodium yoelii [3] is 0%; in series [4], “Non-Toxic”; in the series on Plasmodium yoelii [5] it was 9%; in series [9], “Non-Toxic”. For the same compound, in [7], the selectivity ratio came out at 1100.

Consider `CCCCc1cc(/C=C2\N=C(c3ccc[nH]3)C=C2OC)[nH]c1C.Cl`, for which the half-inhibitory concentration (IC50) amounted to 8.7 nM with Plasmodium falciparum [1]; 11 nM in the series with Plasmodium falciparum [2]; 5.6 nM in the series on Plasmodium falciparum [6]; 8.5 nM with Plasmodium falciparum [8]; 3320 nM with HepG2. Moreover, the Activity was 67% in the series with Plasmodium yoelii [3], “Non-Toxic” in series [4], 100% in the series with Plasmodium yoelii [5] and “Non-Toxic” in [9]. Also, the selectivity ratio in series [7] was 301. Besides, in the series with Plasmodium yoelii [10], the ED50 is 2.5 mg/kg/day. Besides, the ED90 in the series with Plasmodium yoelii [10] was found to be 8.5 mg/kg/day.

With `CCCCCc1cc(/C=C2\N=C(c3ccc(Cc4ccc(O)cc4)[nH]3)C=C2OC)[nH]c1C.Cl`, the half-maximal inhibitory concentration (IC50) with Plasmodium falciparum [1] is 27 nM; in the series with Plasmodium falciparum [2] it was 16 nM; in the series on Plasmodium falciparum [6], 28 nM; with Plasmodium falciparum [8], 29 nM; in the series on HepG2, 7020 nM. In addition, the Activity in the series on Plasmodium yoelii [3] was 0%; in series [4], “Non-Toxic”; in the series on Plasmodium yoelii [5], 0%; in [9], “Non-Toxic”. Further, the selectivity ratio in series [7] turned out to be 439.

Regarding `CCCCCc1cc(/C=C2\N=C(c3ccc(Cc4ccc(OC)cc4)[nH]3)C=C2OC)[nH]c1C.Cl`, the IC50 with Plasmodium falciparum [1] was determined as 5.6 nM; with Plasmodium falciparum [2], 2.4 nM; in the series on Plasmodium falciparum [6] it was 3.2 nM; in the series with Plasmodium falciparum [8] it was 2.3 nM; in the series with HepG2, 2640 nM. For the same compound, the Activity with Plasmodium yoelii [3] is listed as 60%; in series [4], “Non-Toxic”; with Plasmodium yoelii [5], 100%; in series [9], “Non-Toxic”. For the same compound, the selectivity ratio in series [7] came out at 1100. Further, in the series on Plasmodium yoelii [10], the ED50 was found to be 3.6 mg/kg/day. Also, the ED90 with Plasmodium yoelii [10] worked out at 18 mg/kg/day.

For `COC1=CC2=N/C1=C\NCC/C=C/CCCCCCCCc1ccc2[nH]1.Cl`, the IC50 in the series on Plasmodium falciparum [2] amounted to 22 nM; in the series on Plasmodium falciparum [6], 16 nM; in the series on Plasmodium falciparum [8], 13 nM; in the series with HepG2 it was 29400 nM. In addition, the Activity was 0% with Plasmodium yoelii [3], “Non-Toxic” in [4], 100% in the series with Plasmodium yoelii [5] and “Non-Toxic” in [9]. The selectivity ratio in series [7] turned out to be 1340. Besides, the 50% effective dose (ED50) in the series with Plasmodium yoelii [10] was 15 mg/kg/day. In addition, the ED90 in the series with Plasmodium yoelii [10] is 16 mg/kg/day.

Regarding `O=C1C(O)=C([C@H]2CC[C@H](c3ccc(Cl)cc3)CC2)C(=O)c2ccccc21` [ATOVAQUONE], the 50% inhibitory concentration (IC50) amounted to 0.2 nM with Plasmodium falciparum [1] and 0.1 nM with Plasmodium falciparum [2].

`CCN(CC)CCCC(C)Nc1ccnc2cc(Cl)ccc12` (stereo unspecified) [CHLOROQUINE]: the Activity in the series on Plasmodium yoelii [3] and with Plasmodium yoelii [5] was 100% throughout.
